Measurements: ChEMBL document CHEMBL4513216, “Probing the Open Global Health Chemical Diversity Library for Multistage-Active Starting Points for Next-Generation Antimalarials” (ACS Infect Dis, 2020)

test: Toxicity liver stage against HepG2, at 10uM; type: cell-based; parameters: test concentration 10 uM, cell line HepG2-A16-CD81EGFP; details: human, HepG2-A16-CD81EGFP cells; read-out: INHIBITION
In short: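 Uninfected HepG2-A16-CD81EGFP cells, 3 × 10^3 per well, 1536-well, plated on prespotted compound at 10 μM final, parasite-free screening media added to match infected plates; puromycin 10 μM positive, DMSO 0.5% negative; run in parallel with 48 h PbLuc assay at 37 °C, 5% CO2; viability by CellTiter-Glo luminescence, normalized to controls.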

Row | Compound | cytotoxicity at 10 µM [%]
1 | COc1cc(NC(=O)N2CCCC2c2ccco2)cc(OC)c1 (stereo unspecified) | 4.65
2 | CC1=C(c2ccc(Cl)cc2)S(=O)(=O)N=C1N1CCc2ccccc21 | -17.1
3 | COc1ccc2c(ccn2CCC(=O)N[C@H](C(=O)O)C(C)C)c1 | 5.98
4 | COc1ccc(C2CC(=O)Oc3cc(C)[nH]c(=O)c32)c(OC)c1 (stereo unspecified) | -3.4
5 | Cn1cc(NC(=O)C2CC(=O)N(c3n[nH]c4cccc(F)c34)C2)cn1 (stereo unspecified) | 4.59
6 | COc1ccc(C)cc1NC(=O)Nc1cnc(N2CCCC2)nc1 | 6.62
7 | Cc1noc(C)c1S(=O)(=O)N1CCC(Oc2ccccn2)CC1 | 0.67
8 | CC(C)(C)c1cc(=O)n2c(n1)SCC(C(=O)NCc1ccco1)C2 (stereo unspecified) | -15.1
9 | O=C(c1ccccn1)N1CCC(S(=O)(=O)c2ccccc2)C1 (stereo unspecified) | 3.26
10 | Cc1nc(N2CCOCC2)nc(C)c1NC(=O)c1ccco1 | 1.9
11 | CCS(=O)(=O)N1CCC2(CN(c3cc(OC)ncn3)C2)C1 | 0.325
12 | O=C1[C@@H]2CCN(CC3CC3)C[C@@H]2OCCN1c1cccnc1 | 8.1
13 | O=C(c1ncn2c1CNS(=O)(=O)c1ccccc1-2)N1CCOCC1 | 8.28
14 | CN(C)C(=O)N1CCCC2(CCN(Cc3ccncc3)C2)C1 (stereo unspecified) | 7.61
15 | O=c1cc(Cn2ccnc2)nc2n1CCCN(CC1CCOCC1)C2 | 12.7
16 | CCS(=O)(=O)N1CCO[C@H]2[C@H](OCC3CCCC3)CC[C@@H]21 | -9.6
17 | CCN1CCC2(CC1)CC(Nc1ncccn1)CO2 (stereo unspecified) | -21.6
18 | CCNc1nc(N(C)C)nc(-n2cnc(SC)n2)n1 | 2.22
19 | CC(C(=O)N1CCOCC1)n1cc(Br)cn1 (stereo unspecified) | 14.1
20 | Cc1ccc(CN2CCN(CC(=O)Nc3ccc4nsnc4c3)CC2)o1 | -17.5
21 | Cn1nc(C(=O)NCc2ccccc2C(F)(F)F)c2c1CCS(=O)(=O)C2 | 5.37
22 | CCCc1nc(NCC(=O)N2CCOCC2)c2c(n1)c(C)nn2CC | 12.2
23 | COc1ccc(C2=NOC(CC#N)C2)cc1 (stereo unspecified) | 1.52

Row | Compound | cytotoxicity at 10 µM [%]
24 | O=C(O)c1cnc(N2CCC(O)CC2)nc1COc1ccc(F)cc1 | -7.52
25 | O=C(O)c1cnc(N2CCCC2)nc1COc1ccc(F)cc1 | -1.14
26 | CC(C)C(=O)NC(Cc1cc(N(C)C)nc(C2CC2)n1)c1ccccc1 (stereo unspecified) | 3.37
27 | Cc1ocnc1C(=O)N(C)[C@@H]1CC[C@@H](n2ccnc2C)[C@@H]1O | 0.642
28 | COc1cc(OC)cc(C(=O)N2CCOCC2c2[nH]ncc2C)c1 (stereo unspecified) | 7.83
29 | COc1ccc(CC(=O)N2CCCC2c2nc(C)c(C)c(O)n2)cc1 (stereo unspecified) | -17.7
30 | Cc1nc2ccc(C(=O)N3C[C@@H](O)[C@H](N4CCN(C)CC4)C3)cc2[nH]1 | -27.5
31 | CCCN(C(=O)c1ccncc1)c1nc2c(s1)CCc1c-2cnn1C | -14.6
32 | Cc1nc2c(c(=O)[nH]1)CCN(C(=O)c1cccc3nccnc13)C2 | -16.8
33 | O=C(c1cccnc1)N1CCc2c(nc(N3CCCC3)[nH]c2=O)C1 | 4.51
34 | CCCC(=O)NCCc1cc(N2CCN(C(C)=O)CC2)nc(C2CC2)n1 | -28.2
35 | Cc1cccnc1CN1CCCCC1c1ccn2ccnc2n1 (stereo unspecified) | 0.498
36 | CCc1nccn1-c1cncc(C2CCCN2Cc2ccccc2)n1 (stereo unspecified) | -1.17
37 | CCCn1cc(CN2CCC(c3[nH]ncc3S(C)(=O)=O)C2)cn1 (stereo unspecified) | 4.27
38 | Cc1cccc(Nc2nccnc2C2CCCN2CC(=O)N(C)C)n1 (stereo unspecified) | -5.28
39 | FC(F)(F)Cn1nnnc1SCCN1CCCCC1 | -61.4
40 | COCCCN1Cc2cccc(NC(=O)c3cc(F)cc(F)c3)c2C1 | 2.28
41 | Cc1ccc(CNC(CCO)C2CCCCC2)nc1 (stereo unspecified) | -37.4
42 | Cc1ncccc1CNC(CCO)C1CCCCC1 (stereo unspecified) | -41.8
43 | COc1ccc(C(=O)NC2CCN(c3ncccn3)CC2)cc1F | -17.8
44 | COC(=O)N1CCCC(C(=O)Nc2ccccc2CN2CCCC2)C1 (stereo unspecified) | -9.07
45 | CCOC(=O)NC(CNC(=O)c1cccc(C)n1)CC(C)C (stereo unspecified) | 6.17
46 | Cc1n[nH]c(C2CN(C(=O)c3ccc4c(c3)CCCC4)CCO2)n1 (stereo unspecified) | -10.8

Row | Compound | cytotoxicity at 10 µM [%]
47 | CN1N=C(C(=O)N(Cc2ccco2)C2CCCC2)CCC1=O | -144
48 | CCc1nccn1C1CCCN(C(=O)c2ccc(N(C)C)nn2)C1 (stereo unspecified) | 3.19
49 | Cc1n[nH]c(C)c1NC(=O)C1CCCN(C(=O)NCC(C)C)C1 (stereo unspecified) | 11
50 | Cc1ccc(CN(C(=O)NCCNC(=O)c2cccnc2)C(C)C)o1 | -6.06
51 | Cc1noc(C)c1CC(=O)NCC(C)N1CCOCC1 (stereo unspecified) | -52
52 | O=C(Cc1ccccc1Cl)Nc1ccn(CCN2CCOCC2)n1 | -5.44
53 | Cc1cc(CCC(=O)NCc2nccn2C)ccc1Br | 2.95
54 | CN1CCN(CC(=O)NCc2ccco2)Cc2ccccc21 | -3.81
55 | O=C(CN(CC(O)c1ccc(F)cc1)C1CC1)NC(C1CC1)C1CC1 (stereo unspecified) | 11.8
56 | O=C(Nc1ccccc1)c1ccc(NCc2ccccc2CO)nn1 | 4.34
57 | COCC(C)NC(=O)CSc1ccc(F)c(Cl)c1 (stereo unspecified) | -48
58 | O=S(=O)(Cc1ccc(F)cc1F)NCCOc1cccnc1 | -45.9
59 | CN(Cc1cnccn1)c1cncc(Br)c1 | -8.46
60 | OC(CNC1CCOCC1)c1cccc(OCc2ccccc2)c1 (stereo unspecified) | -10.3
61 | O=C(c1ccco1)N1CCCC2(C1)CN(c1nncs1)CCO2 (stereo unspecified) | -99.3
62 | O=C(C1CCOC1)N1CCC2(CCN(Cc3nccs3)C2)CC1 (stereo unspecified) | -74.8
63 | CNC(=O)Cc1cc2nccc(-c3c(OC)cccc3OC)n2n1 | -10.4
64 | CCOC(=O)c1coc(N2CCC(N3CCC(O)CC3)CC2)n1 | 6.41
65 | Cc1cnc(C(=O)N2CCCCC2c2ccc(CN(C)C)cc2)cn1 (stereo unspecified) | -2.46
66 | Cc1cc(NC2CCN(CC3CCCO3)CC2)n2nc(C)c(C)c2n1 (stereo unspecified) | 8.96
67 | COCCN(Cc1ccncc1)C(=O)C1COc2ccccc2C1 (stereo unspecified) | 6.77
68 | CCN1CC(C(=O)NCCCc2nc(C)c(C)s2)CC1=O (stereo unspecified) | -7.03
69 | c1cc(CN2CCC(c3ccncc3)CC2)cc(Cn2cccn2)c1 | -10.1

Row | Compound | cytotoxicity at 10 µM [%]
70 | Cc1cc(NC(=O)c2ccc(N3CCOCC3)c(C)c2)[nH]n1 | -35.1
71 | CSCCCN(CCN1CCOCC1)Cc1ccco1 | 8.05
72 | NCC1CN(Cc2cn(CCC(N)=O)c3ccccc23)CCO1 (stereo unspecified) | 4.01
73 | CCOC(=O)c1coc(N2CCN(C(=O)c3cccc(OC)c3)CC2)n1 | 8.15
74 | Cc1ncnc(N2CCN(C(=O)C3CC4(CCNCC4)CN3)CC2)c1C (stereo unspecified) | -14.7
75 | Cc1nc(CCNC(=O)C2CC(=O)N(C(C)(C)C)C2)sc1Cl (stereo unspecified) | 16.8
76 | CCOc1ccc(Cl)cc1C(C(=O)O)N1CCCC1 (stereo unspecified) | 0.95
77 | O=C(COCC1CCCCO1)N1CCN(Cc2ccccc2F)C(=O)C1 (stereo unspecified) | 3.15
78 | COc1ccc(OCC2CCCN(Cc3ccncc3)C2)cc1 (stereo unspecified) | -8.44
79 | CCS(=O)(=O)CCNCc1cc(O)c2cc(C)cc(C)c2n1 | 1.36
80 | CCc1cnc(C)nc1N1CCN(C(N)=O)CC1 | -46.3
81 | Cc1ccc(Cl)c(C)c1NC(=O)N1CCCN(Cc2ccccn2)CC1 | 0.617
82 | COc1ccc(OC)c(C2CCN(Cc3nc(C)n4ccccc34)C2)c1 (stereo unspecified) | -8.66
83 | Cc1cnn(CCNCC(=O)NCCOc2ccc(F)cc2)c1 | -4.45
84 | CCc1nccn1C1CCCN(C(=O)COCC(F)(F)F)C1 (stereo unspecified) | -9.74
85 | CC(C)NC(=O)CN1CCC(c2cccc(F)c2)C1 (stereo unspecified) | 0.103
86 | Cc1cc(CNC2CCCN(Cc3noc(C4CC4)n3)C2)on1 (stereo unspecified) | -17.7
87 | Cc1cc(NC(=O)NCC(c2ccc(C)o2)N2CCOCC2)n(C)n1 (stereo unspecified) | -32.5
88 | CC(OCC1CC1)C(=O)N1CCCN(Cc2nccn2C(C)C)CC1 (stereo unspecified) | -11.9
89 | CC(Cc1ccccc1Cl)NC(=O)Nc1cnn(CC(N)=O)c1 (stereo unspecified) | -4.23
90 | COc1ccc(COCC(O)CNC(=O)c2cc(C)oc2C)cc1 (stereo unspecified) | -13.3
91 | c1ccc(-c2noc(CCCN3CCCC3Cn3cccn3)n2)cc1 (stereo unspecified) | -13
92 | COc1cccc(COCC(=O)N2CCCC(c3ccn[nH]3)C2)c1 (stereo unspecified) | -20.9

Row | Compound | cytotoxicity at 10 µM [%]
93 | Cc1cnn(CCNCC(O)COc2ccc(Cl)cc2)c1 (stereo unspecified) | -12.6
94 | CN(Cc1ccsc1)C(=O)Nc1ccc(S(C)(=O)=O)nc1 | 3.28
95 | CCn1cnnc1CNC(=O)NCC(c1cccs1)N1CCCC1 (stereo unspecified) | -7.72
96 | COCc1nc(C(=O)N2CCCC2c2c(C)nn(C)c2C)cs1 (stereo unspecified) | -4.74
97 | O=C(CCc1cccs1)N1CCCCC1Cn1cccn1 (stereo unspecified) | 1.54
98 | Cc1nc(C)n(CC2CCCN2Cc2cc(C)on2)n1 (stereo unspecified) | 4.04
99 | CS(=O)(=O)c1ccc(-c2cnc(C3CCCN3)cn2)cc1 (stereo unspecified) | -1.71
100 | Cc1cc(C)nc(Nc2cc(C3CCCN(C)C3)nc(C)n2)n1 (stereo unspecified) | -5.12
101 | CC(C)OCc1ncn2c1CN(Cc1nccs1)CCC2 | -83.6
102 | O=C(C1CCOCC1)N1CCc2onc(COc3cccnc3)c2C1 | -69.6
103 | CNC(=O)C1Cn2ccnc2C2(CCN(Cc3cccs3)CC2)O1 (stereo unspecified) | -70.6
104 | O=C(c1ccc(O)cc1)N1C[C@@H]2CCN(c3cccnc3)C[C@@H]2C1 | -50.9
105 | Cn1cc(C[C@H]2[C@H](O)CCN2Cc2ccncc2)cn1 | -78.5
106 | COCCN1CCC2(CC1)CC(NCc1ccc(C)s1)c1ccccc12 (stereo unspecified) | -121
107 | c1cncc(C2COC3(CCN(Cc4ccsc4)CC3)C2)c1 (stereo unspecified) | -3.74
108 | CNC(=O)[C@H]1CC[C@@H]2[C@@H](CCN2CCOCc2ccccc2)O1 | -109
109 | CCS(=O)(=O)N1CCCC2(COCCN(c3cnccn3)C2)C1 (stereo unspecified) | 10.2
110 | COc1cccc(-c2ncc(CN3CC[C@@H]4CC[C@H](C3)N4)s2)c1 | -12.4
111 | Cn1ccc(NC(=O)CN2C[C@@H]3CC[C@H]2CN(Cc2ccccn2)C3)n1 | 0.936
